Consider two proteins from ChEMBL document CHEMBL1127042, “Molecular size and flexibility as determinants of selectivity in the oxidation of N-methyl-4-phenyl-1,2,3,6-tetrahydropyridine analogs by monoamine oxidase A and B” (J Med Chem, 1993).

Substrate in data set [1]: CN1CC=C(CCc2ccc3ccccc3c2)CC1
The data set can be described thus: (§1) Michaelis-Menten constant against MAO B. The arrangement: species or system Bos taurus. A digest of the protocol:
(§2)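 Beef liver MAO B, purified. Initial oxidation rates measured polarographically at 30 °C in sodium phosphate buffer, pH 7.2, with 0.2% (w/v) Brij-35. The reaction was started by adding enzyme, dosed so rates were measurable within 60-120 s. Vmax came from double-reciprocal plots. Turnover number was Vmax per flavin content. Flavin content came from the optical density change on anaerobic reduction by benzylamine.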

Substrate in data set [2]: CN1CC=C(CCc2cccc3ccccc23)CC1
The description is as §1. More on the design: species or system Bos taurus. The method in brief:
as §2

Substrate in data set [3]: CN1CC=C(CCc2ccccc2)CC1
Described as §1. The arrangement: species or system Bos taurus. The method in brief:
as §2

Substrate in data set [4]: CN1CC=C(CCc2cccs2)CC1
The description is as §1. The arrangement: species or system Bos taurus. A digest of the protocol: as §2

Substrate in data set [5]: CN1CC=C(CCc2ccsc2)CC1
Described as §1. More on the design: species or system Bos taurus. The method in brief:
as §2

Substrate in data set [6]: CN1CC=C(Cc2ccc3ccccc3c2)CC1
Described as §1. The arrangement: species or system Bos taurus. The method in brief: as §2

Substrate in data set [7]: CN1CC=C(Cc2cccc3ccccc23)CC1
The description is as §1. More on the design: species or system Bos taurus. A digest of the protocol:
as §2

Substrate in data set [8]: CN1CC=C(Cc2ccccc2)CC1
The data set is described as §1. More on the design: species or system Bos taurus. The method in brief:
as §2

Substrate in data set [9]: CN1CC=C(Cc2cccs2)CC1
The description is as §1. More on the design: species or system Bos taurus. The method in brief: as §2

Substrate in data set [10]: CN1CC=C(Cc2ccsc2)CC1
Described as §1. More on the design: species or system Bos taurus. A digest of the protocol:
as §2

Substrate in data set [11]: CN1CC=C(c2ccc3ccccc3c2)CC1
The data set is described as §1. More on the design: species or system Bos taurus. A digest of the protocol:
as §2

Substrate in data set [12]: CN1CC=C(c2cccc3ccccc23)CC1
The data set is described as §1. The arrangement: species or system Bos taurus. The method in brief: as §2

Substrate in data set [13]: CN1CC=C(c2cccs2)CC1
Described as §1. More on the design: species or system Bos taurus. The method in brief: as §2

Substrate in data set [14]: CN1CC=C(c2ccsc2)CC1
The description is as §1. The arrangement: species or system Bos taurus. The method in brief: as §2

Substrate in data set [15]: NCCC(=O)c1ccccc1N
The data set is described as §1. The arrangement: species or system Bos taurus. A digest of the protocol: as §2

Substrate in data set [16]: NCc1ccccc1
The description is as §1. More on the design: species or system Bos taurus. A digest of the protocol: as §2

Substrate in data set [17]: CN1CC=C(CCc2ccc3ccccc3c2)CC1
The data set can be described thus: (§3) Michaelis-Menten constant against MAO A. A digest of the protocol: (§4)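 Human liver MAO A expressed in yeast, purified. Initial oxidation rates measured polarographically (O2 uptake) at 30 °C in sodium phosphate buffer, pH 7.2, with 0.2% (w/v) Brij-35. Enzyme was added last to start the reaction, and its amount was set so rates were read within 60-120 s. Vmax came from double-reciprocal plots. TN was Vmax divided by flavin content. Flavin content was found from the optical density change on anaerobic reduction by kynuramine.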

Substrate in data set [18]: CN1CC=C(CCc2cccc3ccccc23)CC1
The data set is described as §3. A digest of the protocol: as §4

Substrate in data set [19]: CN1CC=C(CCc2ccccc2)CC1
The description is as §3. The method in brief:
as §4

Substrate in data set [20]: CN1CC=C(CCc2cccs2)CC1
The data set is described as §3. A digest of the protocol:
as §4

Substrate in data set [21]: CN1CC=C(CCc2ccsc2)CC1
Described as §3. The method in brief: as §4

Substrate in data set [22]: CN1CC=C(Cc2ccc3ccccc3c2)CC1
The description is as §3. The method in brief: as §4

Substrate in data set [23]: CN1CC=C(Cc2cccc3ccccc23)CC1
The data set is described as §3. The method in brief: as §4

Substrate in data set [24]: CN1CC=C(Cc2ccccc2)CC1
The data set is described as §3. The method in brief: as §4

Substrate in data set [25]: CN1CC=C(Cc2cccs2)CC1
The data set is described as §3. A digest of the protocol:
as §4

Substrate in data set [26]: CN1CC=C(Cc2ccsc2)CC1
Described as §3. The method in brief: as §4

Substrate in data set [27]: CN1CC=C(c2ccc3ccccc3c2)CC1
Described as §3. The method in brief:
as §4

Substrate in data set [28]: CN1CC=C(c2cccc3ccccc23)CC1
Described as §3. A digest of the protocol: as §4

Substrate in data set [29]: CN1CC=C(c2cccs2)CC1
Described as §3. A digest of the protocol: as §4

Substrate in data set [30]: CN1CC=C(c2ccsc2)CC1
Described as §3. The method in brief: as §4

Substrate in data set [31]: NCCC(=O)c1ccccc1N
The data set is described as §3. The method in brief: as §4

Substrate in data set [32]: NCc1ccccc1
Described as §3. The method in brief:
as §4

B1: Amine oxidase [flavin-containing] B (Bos taurus) (protein)
chain: MSSKCDVVVVGGGISGMAAAKLLHDSGLNVIVLEARDRVGGRTYTLRNQKVKYVDLGGSYVGPTQNHILRLSKELGLETYKVNEVERLIHHTKGKSYPFRGSFPSVWNPITYLDHNNLWRTMDDMGREIPSDAPWKAPLAEQWDLMTMKELLDKICWTESSKQLAILFVNLCVTAEIHEVSALWFLWYVKQCGGTTRIFSTSNGGQERKFVGGSGQVSERIMDLLGDRVKLERPVIHIDQTGENVLVETLNHELYEAKYVISAVPPVLGMKIHFNPPLPMMRNQLITRVPLGSVIKSIVYYKEPFWRNMDYCGSMIIEGEEAPVAYALDDTKPDGSYPAIIGFILAHKARKLARLTKEERLKKLCDLYAKVLGSQEALHPVHYEEKNWCEEQYSGGCYTSYFPPGIMTQYGRVLRQPVGRIYFAGTETATHWSGYMEGAVEAGERAAREILHAMGKIPEDEIWLPEPESVDVPAKPITTTFLQRHLPSVPGLLKLIGLTTIFSATALGFLAHKRGLLVRI
On to B1, for which the Km came to 1030 µM in [1]; 1280 µM in data set [2]; 54 µM in data set [3]; 49 µM in [4]; 57 µM in data set [5]; 840 µM in [6]. Also, the Km in data set [7] worked out at 850 µM; in [8], 154 µM; in data set [9] it was 102 µM; in [10] it was 195 µM; in [11] it was 730 µM; in data set [12] it was 110 µM. In addition, the Km was determined as 168 µM in data set [13], 26 µM in data set [14], 84 µM in data set [15] and 290 µM in [16].

B2: Amine oxidase [flavin-containing] A (Homo sapiens) (protein)
chain: MENQEKASIAGHMFDVVVIGGGISGLSAAKLLTEYGVSVLVLEARDRVGGRTYTIRNEHVDYVDVGGAYVGPTQNRILRLSKELGIETYKVNVSERLVQYVKGKTYPFRGAFPPVWNPIAYLDYNNLWRTIDNMGKEIPTDAPWEAQHADKWDKMTMKELIDKICWTKTARRFAYLFVNINVTSEPHEVSALWFLWYVKQCGGTTRIFSVTNGGQERKFVGGSGQVSERIMDLLGDQVKLNHPVTHVDQSSDNIIIETLNHEHYECKYVINAIPPTLTAKIHFRPELPAERNQLIQRLPMGAVIKCMMYYKEAFWKKKDYCGCMIIEDEDAPISITLDDTKPDGSLPAIMGFILARKADRLAKLHKEIRKKKICELYAKVLGSQEALHPVHYEEKNWCEEQYSGGCYTAYFPPGIMTQYGRVIRQPVGRIFFAGTETATKWSGYMEGAVEAGERAAREVLNGLGKVTEKDIWVQEPESKDVPAVEITHTFWERNLPSVSGLLKIIGFSTSVTALGFVLYKYKLLPRS
On to B2, for which the Km in data set [17] was found to be 43 µM; in data set [18], 76 µM; in data set [19], 120 µM; in data set [20], 108 µM; in data set [21], 130 µM; in data set [22], 36 µM. Further, the Km in [23] was 167 µM; in data set [24] it was 66 µM; in data set [25], 48 µM; in data set [26], 136 µM; in [27] it was 4.6 µM; in [28], 74 µM. The Km in data set [29] was 188 µM; in data set [30], 102 µM; in data set [31], 170 µM; in data set [32] it was 780 µM.
